Results: ChEMBL document CHEMBL1142987, “Cinnamoyl compounds as simple molecules that inhibit p300 histone acetyltransferase” (J Med Chem, 2007)
Values belong to the compound of their own block, whether it stands above or below them. Calls of active or inactive are those of the source. The rule behind the calls is not given here.

Legend:
[1] = target: T1, Histone acetyltransferase p300 (Homo sapiens, UniProt Q09472); experiment: Inhibition of GST-p300 HAT assessed as histone acetylation
Method in brief: (§1)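 Recombinant histones H1, H2A, H2B, H3 and H4 were acetylated in vitro by the p300 HAT domain. Acetylated histones were detected by gel autoradiography, with Coomassie staining for total histone. IC50 was taken from densitometric dose–response curves, as the mean of at least three separate experiments.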

[2] = target: T1, Histone acetyltransferase p300; experiment: Activity of GST-p300 HAT assessed as HAT activity at 5 uM
Method in brief: (§2)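 The same in vitro HAT assay was run with equal molar amounts of p300, PCAF and GCN5, each with a test compound at 5 or 21 µM. Acetylation was quantified by densitometry and expressed as percent variation from the DMSO-treated sample. Values are the mean of three independent experiments ± standard error.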

[3] = target: Histone acetyltransferase KAT2A (Homo sapiens) (UniProt Q92830); experiment: Activity of GST-GCN5 assessed as HAT activity at 5 uM; method in brief: as §2
HeLa [4] = experiment: Cytotoxicity in HeLa cells expressing H2B-EYFP above 20 uM; assay type: functional, cell-based; details: Homo sapiens, in the assay text read “above 40 uM” for “above 20 uM”
Method in brief: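 Cell toxicity in compound-treated H2B-EYFP HeLa cells was scored as decreased H2B-EYFP fluorescence.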

HeLa [5] = experiment: Reduction of acetylation in HeLa cells expressing H2B-EYFP at 40 uM; assay type: functional, Homo sapiens; set-up: scale not given: the % may be the effect or the level left
Method in brief: (§3)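 HeLa cells stably expressing H2B-EYFP were grown in 10% FCS-DMEM and treated with 20 or 40 µM compound or DMSO. Cells were then immunostained for acetyl-H3. Mean anti-acetyl-H3 fluorescence was normalized to H2B-EYFP fluorescence in the same cells and expressed as percent inhibition versus DMSO. Each of three independent experiments analyzed 150 cells; mean and standard error are reported.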

HeLa [6] = experiment: Reduction of acetylation in HeLa cells expressing H2B-EYFP at 20 uM; assay type: functional, Homo sapiens; set-up: scale not given: the % may be the effect or the level left; method in brief: as §3
[7] = target: T1, Histone acetyltransferase p300; experiment: Inhibition of GST-p300 HAT expressed in bacteria assessed as histone acetylation
Method in brief: as §1, with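 “domain. Compounds were tested at 25–400 µM, or from 0.19 µM for one compound.” for “domain.”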

[8] = target: T1, Histone acetyltransferase p300; experiment: Inhibition of full length GST-p300 expressed in Sf9 cells assessed as histone acetylation
[9] = target: T1, Histone acetyltransferase p300; experiment: Activity of GST-p300 HAT assessed as HAT activity at 21 uM; method in brief: as §2
[10] = target: Histone acetyltransferase KAT2B (Homo sapiens) (UniProt Q92831); experiment: Activity of GST-PCAF assessed as HAT activity at 21 uM; method in brief: as §2
[11] = target: Histone acetyltransferase KAT2A (Homo sapiens) (UniProt Q92830); experiment: Activity of GST-GCN5 assessed as HAT activity at 21 uM; method in brief: as §2
HeLa [12] = experiment: Acetylation of H3 in HeLa cells expressing H2B-EYFP upto 200 uM; assay type: functional, cell-based; details: Homo sapiens
Method in brief: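 H2B-EYFP HeLa cells in 10% FCS-DMEM were treated with various compound concentrations up to 200 µM, then immunostained with anti-acetyl-H3 antibodies. H2B-EYFP fluorescence served as an internal control for protein expression.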

T1 sequence (Q09472 whole entry, the tested form may be a part): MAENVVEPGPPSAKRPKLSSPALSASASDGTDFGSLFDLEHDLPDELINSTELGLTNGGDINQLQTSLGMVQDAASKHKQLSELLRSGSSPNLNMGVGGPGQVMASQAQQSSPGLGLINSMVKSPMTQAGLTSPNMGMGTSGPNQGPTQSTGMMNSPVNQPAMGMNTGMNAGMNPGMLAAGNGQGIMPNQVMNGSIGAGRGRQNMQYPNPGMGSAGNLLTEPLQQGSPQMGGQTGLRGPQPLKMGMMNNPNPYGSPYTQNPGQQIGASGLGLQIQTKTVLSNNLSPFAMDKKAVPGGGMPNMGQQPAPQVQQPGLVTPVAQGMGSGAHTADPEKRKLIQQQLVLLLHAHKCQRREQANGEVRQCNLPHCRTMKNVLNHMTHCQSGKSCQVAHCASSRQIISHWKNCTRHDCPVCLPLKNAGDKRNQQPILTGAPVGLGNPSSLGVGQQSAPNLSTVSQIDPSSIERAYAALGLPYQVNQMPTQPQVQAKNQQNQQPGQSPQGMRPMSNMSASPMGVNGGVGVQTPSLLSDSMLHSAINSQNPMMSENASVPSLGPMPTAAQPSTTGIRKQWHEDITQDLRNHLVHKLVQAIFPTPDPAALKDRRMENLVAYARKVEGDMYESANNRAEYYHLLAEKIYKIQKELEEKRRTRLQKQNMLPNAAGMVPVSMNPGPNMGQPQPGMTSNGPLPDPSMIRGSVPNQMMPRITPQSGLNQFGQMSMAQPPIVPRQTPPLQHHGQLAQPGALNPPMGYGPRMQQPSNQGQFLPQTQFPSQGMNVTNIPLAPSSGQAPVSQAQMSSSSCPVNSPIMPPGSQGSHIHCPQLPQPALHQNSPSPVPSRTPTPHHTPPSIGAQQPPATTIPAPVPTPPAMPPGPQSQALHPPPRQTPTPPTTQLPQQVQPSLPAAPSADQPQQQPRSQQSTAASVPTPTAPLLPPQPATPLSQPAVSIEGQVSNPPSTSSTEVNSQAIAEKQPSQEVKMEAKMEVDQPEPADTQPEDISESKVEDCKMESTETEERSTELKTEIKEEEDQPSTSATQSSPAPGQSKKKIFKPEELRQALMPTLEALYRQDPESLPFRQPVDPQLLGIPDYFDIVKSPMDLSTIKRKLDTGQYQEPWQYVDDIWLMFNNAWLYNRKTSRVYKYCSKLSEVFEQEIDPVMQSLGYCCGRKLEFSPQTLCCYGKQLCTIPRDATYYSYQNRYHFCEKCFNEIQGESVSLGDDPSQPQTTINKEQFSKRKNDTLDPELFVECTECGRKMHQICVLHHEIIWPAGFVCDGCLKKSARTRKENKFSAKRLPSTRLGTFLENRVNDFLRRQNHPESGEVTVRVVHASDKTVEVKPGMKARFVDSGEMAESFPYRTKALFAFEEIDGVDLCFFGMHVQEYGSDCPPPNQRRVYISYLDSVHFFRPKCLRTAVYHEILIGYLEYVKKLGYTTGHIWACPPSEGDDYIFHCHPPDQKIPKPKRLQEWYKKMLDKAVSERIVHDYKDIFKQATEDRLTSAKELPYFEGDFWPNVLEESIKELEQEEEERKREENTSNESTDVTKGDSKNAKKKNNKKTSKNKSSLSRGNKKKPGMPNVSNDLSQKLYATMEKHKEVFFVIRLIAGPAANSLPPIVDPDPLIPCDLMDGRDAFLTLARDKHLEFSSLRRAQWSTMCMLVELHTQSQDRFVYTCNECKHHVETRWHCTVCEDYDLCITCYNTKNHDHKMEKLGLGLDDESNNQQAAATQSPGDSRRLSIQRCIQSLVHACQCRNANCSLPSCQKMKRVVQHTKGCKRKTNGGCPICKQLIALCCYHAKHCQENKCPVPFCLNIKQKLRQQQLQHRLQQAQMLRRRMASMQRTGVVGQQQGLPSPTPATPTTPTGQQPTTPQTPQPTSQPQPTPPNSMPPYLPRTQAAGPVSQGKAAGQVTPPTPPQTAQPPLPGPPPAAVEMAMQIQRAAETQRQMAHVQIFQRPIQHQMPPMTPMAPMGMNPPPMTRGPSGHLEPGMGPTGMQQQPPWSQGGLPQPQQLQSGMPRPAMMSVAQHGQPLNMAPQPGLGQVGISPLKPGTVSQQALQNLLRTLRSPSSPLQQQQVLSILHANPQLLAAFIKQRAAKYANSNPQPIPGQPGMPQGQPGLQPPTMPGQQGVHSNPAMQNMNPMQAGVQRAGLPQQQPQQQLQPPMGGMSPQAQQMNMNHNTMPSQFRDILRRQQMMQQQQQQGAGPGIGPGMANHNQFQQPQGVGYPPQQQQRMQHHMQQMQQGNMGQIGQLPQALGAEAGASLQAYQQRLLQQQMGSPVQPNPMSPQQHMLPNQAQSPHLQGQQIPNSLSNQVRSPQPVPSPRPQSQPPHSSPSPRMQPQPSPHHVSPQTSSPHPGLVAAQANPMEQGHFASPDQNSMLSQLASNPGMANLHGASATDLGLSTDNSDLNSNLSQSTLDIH
Chain of Histone acetyltransferase KAT2A (Homo sapiens) (Q92830 2-837 limits assumed): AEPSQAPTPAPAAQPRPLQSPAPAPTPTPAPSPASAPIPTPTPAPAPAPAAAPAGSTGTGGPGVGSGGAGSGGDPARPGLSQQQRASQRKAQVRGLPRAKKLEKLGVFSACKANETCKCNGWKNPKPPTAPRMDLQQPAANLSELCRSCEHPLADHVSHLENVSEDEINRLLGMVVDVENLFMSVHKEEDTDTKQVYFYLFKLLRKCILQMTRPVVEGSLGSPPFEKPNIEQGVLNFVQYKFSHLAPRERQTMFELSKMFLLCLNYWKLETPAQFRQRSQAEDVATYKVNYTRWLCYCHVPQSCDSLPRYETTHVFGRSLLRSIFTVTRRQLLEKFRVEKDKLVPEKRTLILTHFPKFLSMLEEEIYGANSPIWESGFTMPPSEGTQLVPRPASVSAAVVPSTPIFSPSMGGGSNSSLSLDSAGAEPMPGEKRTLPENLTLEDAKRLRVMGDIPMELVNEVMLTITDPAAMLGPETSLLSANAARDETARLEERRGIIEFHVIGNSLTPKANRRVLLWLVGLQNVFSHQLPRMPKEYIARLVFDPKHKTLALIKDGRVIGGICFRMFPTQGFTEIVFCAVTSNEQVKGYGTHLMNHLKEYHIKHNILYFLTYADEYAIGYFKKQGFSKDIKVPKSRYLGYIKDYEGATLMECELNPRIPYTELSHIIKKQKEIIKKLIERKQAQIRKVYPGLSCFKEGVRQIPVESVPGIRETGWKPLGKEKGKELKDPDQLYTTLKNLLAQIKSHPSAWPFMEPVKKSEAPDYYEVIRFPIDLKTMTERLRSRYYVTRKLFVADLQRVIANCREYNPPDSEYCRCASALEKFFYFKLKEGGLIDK
Chain of Histone acetyltransferase KAT2B (Homo sapiens) (Q92831 whole entry, looked up): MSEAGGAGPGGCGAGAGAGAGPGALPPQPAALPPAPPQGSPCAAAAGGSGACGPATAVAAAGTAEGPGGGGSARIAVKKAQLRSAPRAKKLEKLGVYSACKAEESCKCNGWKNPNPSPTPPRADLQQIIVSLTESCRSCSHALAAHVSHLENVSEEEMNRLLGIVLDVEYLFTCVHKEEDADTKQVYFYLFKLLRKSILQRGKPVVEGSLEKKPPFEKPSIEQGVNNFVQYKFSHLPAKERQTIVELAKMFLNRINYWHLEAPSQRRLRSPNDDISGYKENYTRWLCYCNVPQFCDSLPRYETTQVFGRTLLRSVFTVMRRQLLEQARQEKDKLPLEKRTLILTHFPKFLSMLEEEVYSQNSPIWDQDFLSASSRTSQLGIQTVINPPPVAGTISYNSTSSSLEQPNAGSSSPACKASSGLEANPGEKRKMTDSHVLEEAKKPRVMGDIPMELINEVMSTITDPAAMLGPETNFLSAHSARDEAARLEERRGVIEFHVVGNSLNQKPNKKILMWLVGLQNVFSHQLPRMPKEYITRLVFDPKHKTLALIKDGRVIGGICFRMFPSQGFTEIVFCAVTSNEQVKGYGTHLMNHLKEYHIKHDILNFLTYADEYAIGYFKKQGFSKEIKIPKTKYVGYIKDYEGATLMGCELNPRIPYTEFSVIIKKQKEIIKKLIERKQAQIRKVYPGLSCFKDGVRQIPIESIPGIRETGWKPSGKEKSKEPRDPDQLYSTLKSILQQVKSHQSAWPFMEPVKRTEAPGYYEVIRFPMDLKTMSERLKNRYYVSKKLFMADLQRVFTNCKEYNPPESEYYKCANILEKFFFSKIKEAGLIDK

Structure (SMILES): COc1cc(/C=C/C(=O)CC(=O)/C=C/c2ccc(O)c(OC)c2)ccc1O
Activity [7]: inactive
Activity [8]: inactive

Structure (SMILES): O=C(/C=C(O)/C=C/c1ccc(O)c(O)c1)/C=C/c1ccc(O)c(O)c1
IC50 [1]: 46 µM

Structure (SMILES): O=C(/C=C(O)/C=C/c1ccc(O)c(C(=O)O)c1)/C=C/c1ccc(O)c(C(=O)O)c1
IC50 [1]: 21 µM
Activity [9]: 50%
Activity [10]: 68%
Activity [11]: 38%
Activity (HeLa [12]): inactive

Structure (SMILES): O=C(/C=C(O)/C=C/c1ccc(O)c(Br)c1)/C=C/c1ccc(O)c(Br)c1
IC50 [1]: 33 µM

Now from value to compound, other results behind:

IC50 [1]: 111 µM
Structure (SMILES): COc1cc(/C=C2\CCC/C(=C\c3ccc(O)c(OC)c3)C2=O)ccc1O [CYCLOVALONE]

IC50 [1]: 5 µM
Activity [2]: 50%
Activity [3]: 70%
Structure (SMILES): O=C1/C(=C/c2ccc(O)c(Br)c2)CCC/C1=C\c1ccc(O)c(Br)c1
Activity (HeLa [4]): Active
Activity (HeLa [5]): > 50%
Activity (HeLa [6]): 30%

IC50 [1]: 168 µM
Structure (SMILES): O=C1/C(=C/c2ccc(O)c(C(=O)O)c2)CCC/C1=C\c1ccc(O)c(C(=O)O)c1

IC50 [1]: 233 µM
Structure (SMILES): O=C1/C(=C/c2ccc(O)c(O)c2)CCC/C1=C\c1ccc(O)c(O)c1
